These results are taken from ChEMBL document CHEMBL2439964, “Identification of a series of 1,3,4-trisubstituted pyrazoles as novel hepatitis C virus entry inhibitors” (Bioorg Med Chem Lett, 2013).

One may read the CC50 as the concentration at which the toxic effect on the cells reaches its halfway point. A higher CC50 goes with better tolerance by the cells. For orientation: EC50 means the concentration at which the effect is half-maximal.

A short description of data set [1]: Cytotoxicity against human HuH7 cells. The class given is cell-based, Huh-7. Summed up:
(§1)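 Naïve Huh-7 cells in 384-well plates were given serially diluted compound, then infected with cell culture-derived HCV (HCVcc) at MOI 1. Live cells were analysed 72 h post-infection. EC50 came from 10-point dose-response in duplicate with quadruplicate measurements, or 5-point in duplicate for one series. CC50 came from automated per-well cell counts. SI = CC50/EC50.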

Data set [2] in a line: Cytotoxicity against human Huh-H1 cells. In kind it is cell-based.
Data set [3] concerns Hepatitis C virus. Description: Antiviral activity against cell culture derived HCV infected in human HuH7 cells assessed as inhibition of viral replication after 72 hrs. In kind it is functional, organism-based, Hepacivirus hominis. As to conditions: Huh-7, 72 h. The essentials: as §1
Data set [4] deals with Vesicular stomatitis virus. Description: Antiviral activity against Vesicular stomatitis virus pseudoparticle expressing glycoprotein assessed as inhibition of pseudoparticles entry into human Huh-H1 cells after 2 days by luciferase reporter gene assay. In kind it is functional, organism-based. (Reporter assays use an easily measured gene product as a stand-in for the process of interest.)

Data set [5] concerns Hepatitis C virus. Description: Antiviral activity against HCV genotype-1 pseudoparticle expressing envelope protein E1 and E2 assessed as inhibition of pseudoparticles entry into human Huh-H1 cells after 2 days by luciferase reporter gene assay. As to conditions: genotype 1, Huh-H1, 48 h. In kind it is functional, organism-based, Hepacivirus hominis.
Data set [6] in a line: Selectivity index, ratio of CC50 for human HuH7 cells to EC50 for cell culture derived HCV. More on the design: species or system Huh-7. Summed up:
as §1

Molecules are shown by their SMILES. Active and inactive are the calls of the source. No cut-off for these calls is given here.

Turning to `CN1CCN(CCNCc2cn(-c3ccc(F)cc3F)nc2-c2ccc(Cl)cc2)CC1`, the CC50 in data set [1] was 19 µM; in data set [2], 9.1 µM. In addition, the results for the EC50 with Hepatitis C virus [3] and with Hepatitis C virus [5] were 0.38 µM and 1.9 µM, respectively. For the same compound, the inhibition entry in data set [4] was “inactive”. Also, the “Ratio CC50/EC50” value in data set [6] is on record as 50.
As for `Cc1ccccc1-c1nn(-c2ccc(F)cc2F)cc1CNCCCN(C)C`, the CC50 in data set [1] was over 20 µM; in data set [2] it was over 25 µM. Moreover, the EC50 is 6.7 µM in the data set on Hepatitis C virus [3] and 6.1 µM with Hepatitis C virus [5]. For the same compound, the inhibition result in data set [4] is “inactive”. Besides, the “Ratio CC50/EC50” value in data set [6] is listed as over 3.
Regarding `CCCCCNc1nc(Nc2ccc([N+](=O)[O-])cc2)nc(OCC(F)(F)F)n1`, in data set [2], the CC50 is over 25 µM. Also, the inhibition result in data set [4] is “inactive”.
On to `CN1CCN(CCCNCc2cn(-c3ccc(C(F)(F)F)cc3)nc2-c2ccc(OC(F)(F)F)cc2)CC1`, for which, in data set [1], it took 2.3 µM to reach half-maximal cytotoxicity (CC50). Also, the concentration giving a half-maximal response (EC50) in the data set on Hepatitis C virus [3] amounted to 0.75 µM. Moreover, the “Ratio CC50/EC50” value in data set [6] is 3.1.
Consider `CN1CCN(CCNCc2cn(-c3ccc(C(F)(F)F)cc3)nc2-c2ccc(Cl)cc2)CC1`, for which, in data set [1], the midpoint of cytotoxicity, the CC50, lay at 3 µM. In addition, the half-maximal effective concentration (EC50) in the data set on Hepatitis C virus [3] was found to be 0.36 µM. Besides, the “Ratio CC50/EC50” value in data set [6] amounted to 8.4.
In data set [1], `CCCN1CCC(CNCc2cn(-c3ccc(F)cc3F)nc2-c2ccccc2C)CC1` registered a CC50 of over 20 µM. The EC50 in the data set on Hepatitis C virus [3] was 2.3 µM. Further, the “Ratio CC50/EC50” value in data set [6] was over 8.8.
In data set [1], `CCCN1CCC(CNCc2cn(-c3ccc(C(F)(F)F)cc3)nc2-c2ccc(C(F)(F)F)cc2)CC1` showed a cytotoxic concentration (CC50) of 1.2 µM. Moreover, the EC50 in the data set with Hepatitis C virus [3] is 0.33 µM. In data set [6], the “Ratio CC50/EC50” value worked out at 3.6.
Compound `Cc1ccccc1-c1nn(-c2ccc(F)cc2F)cc1CN1CCC(N2CCCCC2)CC1` came in with a CC50 in data set [1] of over 20 µM. The EC50 with Hepatitis C virus [3] worked out at 7.5 µM. In addition, the “Ratio CC50/EC50” value in data set [6] is listed as over 2.7.
`CN1CCN(CCNCc2cn(-c3ccc(F)cc3F)nc2-c2ccc(N(C)C)cc2)CC1`: the CC50 in data set [1] was over 20 µM. In the data set on Hepatitis C virus [3], the EC50 was 1.3 µM. In addition, the “Ratio CC50/EC50” value in data set [6] was over 15.
In data set [1], `CN1CCN(CCCNCc2cn(-c3ccc([N+](=O)[O-])cc3)nc2-c2ccc(Cl)cc2)CC1` gave a CC50 of 3.7 µM. Besides, in the data set on Hepatitis C virus [3], the concentration for a half-maximal effect (EC50) is 0.13 µM. In addition, the “Ratio CC50/EC50” value in data set [6] is reported as 28.
The compound `CN1CCN(CCNCc2cn(-c3ccc(F)cc3F)nc2C2CCCCC2)CC1` yielded a CC50 in data set [1] of over 20 µM. Further, the EC50 with Hepatitis C virus [3] was found to be 1.2 µM. Further, the “Ratio CC50/EC50” value in data set [6] is over 17.
In data set [1], `Cc1ccccc1-c1nn(-c2ccc(OC(F)(F)F)cc2)cc1CNCCN1CCN(C)CC1` came in with a 50% cytotoxic concentration (CC50) of 17 µM. Besides, the half-maximal effective concentration (EC50) with Hepatitis C virus [3] is 0.9 µM. Moreover, the “Ratio CC50/EC50” value in data set [6] is on record as 19.
`Cc1cccc(-c2nn(-c3ccc(F)cc3F)cc2CNCCN2CCN(C)CC2)c1` displayed a CC50 in data set [1] of over 20 µM. Further, in the data set on Hepatitis C virus [3], the EC50 was 1.7 µM. The “Ratio CC50/EC50” value in data set [6] is reported as over 12.
Regarding `Cc1ccccc1-c1nn(-c2ccc(F)cc2F)cc1CNCCN1CCN(C)CC1`, the 50% cytotoxic concentration (CC50) in data set [1] is over 20 µM. In addition, the 50% effective concentration (EC50) in the data set with Hepatitis C virus [3] was 2.8 µM. Moreover, in data set [6], the “Ratio CC50/EC50” value was over 7.2.
In turn, `CN1CCN(CCNCc2cn(-c3ccc([N+](=O)[O-])cc3)nc2-c2ccc(Cl)cc2)CC1` came in with a CC50 in data set [1] of 5 µM. In addition, the 50% effective concentration (EC50) in the data set with Hepatitis C virus [3] turned out to be 0.29 µM. For the same compound, in data set [6], the “Ratio CC50/EC50” value is listed as 17.
In data set [1], `CN1CCN(CCNCc2cn(-c3ccc(F)cc3F)nc2-c2ccccc2Cl)CC1` showed a CC50 of over 20 µM. For the same compound, the 50% effective concentration (EC50) in the data set with Hepatitis C virus [3] was determined as 3.3 µM. Besides, the “Ratio CC50/EC50” value in data set [6] is over 6.1.
Compound `Cc1ccccc1-c1nn(-c2ccc(C(F)(F)F)cc2)cc1CNCCN1CCN(C)CC1` came in with a CC50 in data set [1] of 11 µM. In the data set on Hepatitis C virus [3], the concentration for a half-maximal effect (EC50) was determined as 0.46 µM. For the same compound, the “Ratio CC50/EC50” value in data set [6] stood at 24.
For `CN1CCN(CCCNCc2cn(-c3ccc([N+](=O)[O-])cc3)nc2-c2ccc(OC(F)(F)F)cc2)CC1` the same measures were 1.6 µM, 0.34 µM and 4.6.
On to `Cc1ccccc1-c1nn(-c2ccc([N+](=O)[O-])cc2)cc1CNCCN1CCN(C)CC1`, for which, in data set [1], the 50% cytotoxic concentration (CC50) was over 20 µM. In addition, the concentration for a half-maximal effect (EC50) in the data set with Hepatitis C virus [3] amounted to 0.49 µM. Besides, the “Ratio CC50/EC50” value in data set [6] is reported as over 41.
As to `CN1CCN(CCNCc2cn(-c3ccc([N+](=O)[O-])cc3)nc2-c2ccc(OC(F)(F)F)cc2)CC1`, half-maximal cytotoxicity in data set [1] (CC50) was put at 4.4 µM. Besides, the EC50 in the data set on Hepatitis C virus [3] stood at 0.4 µM. Besides, the “Ratio CC50/EC50” value in data set [6] was determined as 11.
Take `Cc1ccccc1-c1nn(-c2ccc(Br)cc2)cc1CNCCN1CCN(C)CC1`: the midpoint of cytotoxicity in data set [1], the CC50, lay at 9.6 µM. The EC50 with Hepatitis C virus [3] is 1.2 µM. Further, the “Ratio CC50/EC50” value in data set [6] is 8.
